# Experimental data reported in paper PMC12279052 (RSC Advances, 2025).
# Columns and labels:
# [1] = Steady-state fluorescence with pyrene probe; assay type: physicochemical; conditions: 298.15 K
# Outline: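 Pyrene (1 μM) served as probe at 298.15 K. Excitation was 335 nm, emission 355–650 nm, slits 2.5 nm, 700 V, 240 nm min−1, in a 1 cm quartz cuvette. cmc came from a Boltzmann fit of I1/I3 (373/384 nm). For Nagg, test compound at 2.5 cmc was quenched with cetylpyridinium chloride at 0.2–1.0 × 10−4 mol dm−3, and Nagg was derived from linear ln(I0/I) versus [Q].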
# [2] = Density measurement, apparent molar volume at infinite dilution in water; assay type: physicochemical; conditions: aqueous solution
# Outline: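 Solution density was measured with a vibrating-tube densitometer calibrated with dry air and double-distilled water, with Peltier temperature control at ±0.01 K and density uncertainty 2.0 × 10−4 g cm−3. Apparent molar volumes were computed versus molality. Infinite-dilution values came from the Redlich–Mayer equation with empirical parameters Sv and Bv.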
# [3] = Conductivity in low concentration region; assay type: physicochemical; conditions: in water
# Outline: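 Conductivity of aqueous test compound solutions was measured at each temperature in double-distilled deionized water (0.8 − 1.0 × 10−4 S m−1 at 298.15 K). The digital meter and electrode were calibrated with standard KCl, and the thermostat held ±0.02 K; relative standard uncertainty was ±3%.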
# [4] = Octanol–water partition coefficient, shake-flask method; assay type: physicochemical
# Outline: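 Shake-flask partitioning was run at 25 and 37 °C in water, SGF (pH 1.2), SIF (pH 6.8) or SBF (pH 7.4). Fluids were prepared per USP without enzyme and pre-saturated with n-octanol (24 h shaking, 24 h separation). Test compound in buffer-saturated octanol (5 mL) was shaken 24 h with 5 mL octanol-saturated buffer, then centrifuged 10 min. The octanol phase was read by UV at 200 nm, and log Ko/w = log Co/(C−Co).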
# [5] = Aggregation in water by electrical conductivity; assay type: physicochemical; conditions: for cmc: conductivity, water; for ionization degree α: micelle (cmc); for ΔG^0m / ΔH^0m / ΔS^0m / −TΔS^0m: micellization (cmc)
# Outline: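 Conductivity of aqueous test compound solutions was measured with a digital conductivity meter and electrode, calibrated against standard KCl, with a thermostat holding ±0.02 K and ±3% relative uncertainty. cmc and cac were taken from the break points, found by fitting the Aguiar equation. α came from the ratio of post- to pre-transition slopes (A2/A1), and micellization thermodynamic functions from the mass action model.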
# [6] = system: Cutibacterium acnes ATCC6919; experiment: Antibacterial activity, broth dilution MIC; assay type: cell-based; conditions: C. acnes, n = 3
# [7] = system: human hepatocellular carcinoma cell line HepG2; experiment: Cell toxicity assay, MTT; assay type: cell-based; conditions: HepG2, MTT, 24 h, n = 3
# [8] = Thermal stability by TG/DTG; assay type: physicochemical; conditions: first decomposition process, 10 K min^−1, argon
# Outline: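 Simultaneous thermal analysis ran from 30–500 °C at 10 K min−1 on 3–5 mg sample in an Al2O3 crucible, with α-Al2O3 as reference. Argon served as protective gas at 20 mL min−1 and as purge gas at 60 mL min−1.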
# [9] = system: Staphylococcus aureus ATCC29213; experiment: Antibacterial activity, broth dilution MIC; assay type: cell-based; conditions: S. aureus, n = 3
# [10] = system: Candida albicans ATCC10231; experiment: Antimicrobial activity, broth dilution MIC; assay type: cell-based; conditions: C. albicans, n = 3
# [11] = system: Escherichia coli ATCC25922; experiment: Antibacterial activity, broth dilution MIC; assay type: cell-based; conditions: E. coli, n = 3
# [12] = system: human lung cancer cell line A549; experiment: Cell toxicity assay, MTT; assay type: cell-based; conditions: A549, MTT, 24 h, n = 3
structure (smiles),measurement,setting,value
CCCCCCCCCCC(=O)O.O=C1CCC[C@@H]2[C@H]3CCCN4CCC[C@@H](CN12)[C@@H]34 [[Mat][C11]],cmc,"[1]; Fluorescence (pyrene I1/I3), water",0.00384 mol/kg
same,N agg (aggregation number),"[1]; ST = 2.5 cmc, fluorescence quenching with CPC",77
same,"Apparent molar volume at infinite dilution V^0 2,φ",[2]; 293.15 K,386.51 ± 0.35 cm^3 mol^−1
same,"Apparent molar volume at infinite dilution V^0 2,φ",[2]; 298.15 K,389.66 ± 0.38 cm^3 mol^−1
same,"Apparent molar volume at infinite dilution V^0 2,φ",[2]; 303.15 K,392.77 ± 0.34 cm^3 mol^−1
same,"Apparent molar volume at infinite dilution V^0 2,φ",[2]; 308.15 K,396.26 ± 0.38 cm^3 mol^−1
same,Association constant KA,[3]; 298.15 K,19.06 ± 1.31 dm^3 mol^−1
same,Limiting molar conductivity Λ0,[3]; 298.15 K,44.67 ± 0.06 S cm^2 mol^−1
same,Association constant KA,[3]; 303.15 K,7.36 ± 1.09 dm^3 mol^−1
same,Limiting molar conductivity Λ0,[3]; 303.15 K,49.46 ± 0.06 S cm^2 mol^−1
same,Association constant KA,[3]; 308.15 K,2.04 ± 1.14 dm^3 mol^−1
same,Limiting molar conductivity Λ0,[3]; 308.15 K,55.26 ± 0.07 S cm^2 mol^−1
same,Log K o/w,"[4]; pH = 1.2 (SGF), 25 °C",−0.32
same,Log K o/w,"[4]; pH = 1.2 (SGF), 37 °C",0.26
same,Log K o/w,"[4]; pH = 6.8 (SIF), 25 °C",0.04
same,Log K o/w,"[4]; pH = 6.8 (SIF), 37 °C",0.35
same,Log K o/w,"[4]; pH = 7.0 (ultrapure water), 25 °C",0.77
same,Log K o/w,"[4]; pH = 7.0 (ultrapure water), 37 °C",0.91
same,Log K o/w,"[4]; pH = 7.4 (SBF), 25 °C",1.20
same,Log K o/w,"[4]; pH = 7.4 (SBF), 37 °C",1.27
same,cmc,[5]; 293.15 K,0.00385 mol/kg
same,cmc,[5]; 298.15 K,0.00395 mol/kg
same,cmc,[5]; 303.15 K,0.00402 mol/kg
same,cmc,[5]; 308.15 K,0.00407 mol/kg
same,cmc,[5]; 313.15 K,0.00411 mol/kg
same,ionization degree α,[5]; 293.15 K,0.8532
same,ionization degree α,[5]; 298.15 K,0.8429
same,ionization degree α,[5]; 303.15 K,0.8267
same,ionization degree α,[5]; 308.15 K,0.8151
same,ionization degree α,[5]; 313.15 K,0.7968
same,ΔG^0m,[5]; 293.15 K,-6.398 kcal/mol
same,ΔH^0m,[5]; 293.15 K,-1.04 kcal/mol
same,ΔS^0m,[5]; 293.15 K,76.44 J mol^−1 K^−1
same,−TΔS^0m,[5]; 293.15 K,-5.356 kcal/mol
same,ΔG^0m,[5]; 298.15 K,-6.546 kcal/mol
same,ΔH^0m,[5]; 298.15 K,-0.872 kcal/mol
same,ΔS^0m,[5]; 298.15 K,79.65 J mol^−1 K^−1
same,−TΔS^0m,[5]; 298.15 K,-5.676 kcal/mol
same,ΔG^0m,[5]; 303.15 K,-6.738 kcal/mol
same,ΔH^0m,[5]; 303.15 K,-0.688 kcal/mol
same,ΔS^0m,[5]; 303.15 K,83.51 J mol^−1 K^−1
same,−TΔS^0m,[5]; 303.15 K,-6.052 kcal/mol
same,ΔG^0m,[5]; 308.15 K,-6.907 kcal/mol
same,ΔH^0m,[5]; 308.15 K,-0.483 kcal/mol
same,ΔS^0m,[5]; 308.15 K,87.26 J mol^−1 K^−1
same,−TΔS^0m,[5]; 308.15 K,-6.427 kcal/mol
same,ΔG^0m,[5]; 313.15 K,-7.122 kcal/mol
same,ΔH^0m,[5]; 313.15 K,-0.258 kcal/mol
same,ΔS^0m,[5]; 313.15 K,91.70 J mol^−1 K^−1
same,−TΔS^0m,[5]; 313.15 K,-6.864 kcal/mol
same,MIC,[6],460 µM
same,IC50,[7],450 µM
same,T onset (onset decomposition temperature),[8],199.4 °C
same,MIC,[9],900 µM
same,MIC,[10],460 µM
same,MIC,[11],28800 µM
same,IC50,[12],710 µM
